Most compounds without a hit are left out; they make up all but 2.3% or so of the library.
TRPC4 PAM – allosteric potentiators of mouse TRPC4 channel | Q9QUQ5 | HEK293 TRPC4beta/mu-opioid, DAMGO EC20, Fluo-4 Ca2+ flux; active compounds read high | B-score at 10 µM | actives 0.42% (n = 310,000) | AID 2227;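 active = B-score of calcium response area above 5 SD of library B-scores, with initial fluorescence ratio within 5 SD of library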;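 also: B-score of integrated fluorescence ratio over time as area under calcium response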
Target sequence (Q9QUQ5 whole entry, looked up): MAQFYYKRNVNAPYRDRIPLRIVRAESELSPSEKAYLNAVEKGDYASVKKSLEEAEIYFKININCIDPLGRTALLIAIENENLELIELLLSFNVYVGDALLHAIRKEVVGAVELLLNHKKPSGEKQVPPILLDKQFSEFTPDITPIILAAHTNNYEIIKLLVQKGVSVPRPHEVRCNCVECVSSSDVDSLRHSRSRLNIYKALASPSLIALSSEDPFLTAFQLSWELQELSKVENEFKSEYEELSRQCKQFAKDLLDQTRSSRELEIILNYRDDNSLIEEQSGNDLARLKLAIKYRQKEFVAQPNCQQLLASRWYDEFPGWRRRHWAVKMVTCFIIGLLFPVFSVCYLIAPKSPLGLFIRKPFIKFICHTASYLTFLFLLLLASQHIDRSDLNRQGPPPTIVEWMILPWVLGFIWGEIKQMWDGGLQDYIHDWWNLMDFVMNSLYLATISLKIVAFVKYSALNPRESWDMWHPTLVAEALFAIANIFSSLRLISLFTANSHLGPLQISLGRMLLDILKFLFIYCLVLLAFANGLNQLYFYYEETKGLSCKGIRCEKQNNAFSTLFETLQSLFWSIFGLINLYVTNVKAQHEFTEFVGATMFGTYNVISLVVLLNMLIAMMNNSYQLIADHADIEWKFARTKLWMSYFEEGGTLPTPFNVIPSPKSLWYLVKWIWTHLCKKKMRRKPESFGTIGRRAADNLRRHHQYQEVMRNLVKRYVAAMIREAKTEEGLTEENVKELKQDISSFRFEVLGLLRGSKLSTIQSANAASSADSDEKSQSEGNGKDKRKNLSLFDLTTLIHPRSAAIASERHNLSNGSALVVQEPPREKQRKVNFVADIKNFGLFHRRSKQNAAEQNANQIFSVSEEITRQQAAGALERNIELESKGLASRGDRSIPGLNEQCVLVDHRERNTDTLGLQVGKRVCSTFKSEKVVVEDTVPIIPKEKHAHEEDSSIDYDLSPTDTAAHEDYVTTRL
TRPC6 inhibitor – inhibitors of mouse TRPC6 channel. Q61143. HEK293-TRPC6, membrane potential dye, ACh-evoked depolarization; active compounds read low. B-score at 10 µM. actives 1.1% (n = 310,000). AID 2553;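 active = B-score under library mean minus 3 SD, initial fluorescence not abnormally high, positive integrated signal ratio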;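 also: B-score derived from integrated fluorescence ratio over the kinetic read; more negative B-score means stronger inhibition of depolarization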
TRPC4 agonist – activators of mouse TRPC4 channel; HEK293 TRPC4beta/mu-opioid, Fluo4 calcium fluorescence; active compounds read high; B-score at 10 µM; actives 0.49% (n = 310,000); AID 2237;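 active = B-score above 5 SD of library B-scores, and initial fluorescence ratio not above library mean plus 5 SD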;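 also: positive B-score marks a calcium rise read as TRPC4 activation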
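Material: HEK293 stable line with TRPC4beta plus mu-opioid receptor; technique: Fluo4 calcium-sensitive dye fluorescence, kinetic, 1 Hz baseline; timing: Fluo4 dye loading 45 min at room temperature, 110 s recording; controls: assay buffer as low control, maximal DAMGO as high control; read-out: integrated baseline-normalised fluorescence ratio, converted to per-well B score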
TRPC6 act – activators of mouse TRPC6 channel. actives 0.13% (n = 310,000). HEK293-TRPC6 membrane potential dye fluorescence; active compounds read high. B-score at 10 µM. AID 2550. Q61143;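 active = B-score of the integrated fluorescence ratio above library mean plus 3 SD, and starting fluorescence ratio within library mean plus 5 SD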;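 also: higher score means more depolarization so channel activation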
TRPC4 inh – blocks the mouse TRPC4 cation channel; Q9QUQ5; B-score at 10 µM; actives 0.39% (n = 300,000); HEK293 TRPC4beta/mu-opioid, DAMGO-evoked Fluo4 calcium flux; active compounds read low; AID 2247;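 active = B-score over 3 SD under the library average, no early fluorescence shift, positive overall ratio signal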
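test system = HEK293 cells with stable TRPC4beta plus mu-opioid receptor expression | detection = Fluo4 Ca2+ flux fluorescence | read-out = integrated fluorescence ratio relative to baseline, converted to per-well B score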
* hit, by the source's call.

For N=c1c(C(=O)NCc2ccco2)cc2c(=O)n3ccccc3nc2n1Cc1ccc(Cl)cc1 the results were TRPC4 PAM 13*, TRPC6 inhibitor inactive, TRPC4 agonist inactive, TRPC6 act inactive and TRPC4 inh inactive.
CCCCc1ccc(N/C(N)=N/c2nc(C)cc(C)n2)cc1 was read as TRPC4 PAM inactive, TRPC6 inhibitor inactive, TRPC4 agonist 77*, TRPC6 act inactive and TRPC4 inh inactive.
For CC(C)[C@H](N[C@@H](C)c1ccccc1)c1c(O)ccc2ccccc12 the results were TRPC4 PAM inactive, TRPC6 inhibitor inactive, TRPC4 agonist inactive, TRPC6 act inactive and TRPC4 inh inactive.
For O=S(=O)(NCCC1=CCCCC1)c1ccc(F)cc1 the results were TRPC4 PAM inactive, TRPC6 inhibitor inactive, TRPC4 agonist inactive, TRPC6 act inactive and TRPC4 inh inactive.
Screening C=CCS(=O)(=O)N1CCCC(N2CCN(c3ccccc3OC)CC2)C1 (configuration not stated) returned TRPC4 PAM inactive, TRPC6 inhibitor inactive, TRPC4 agonist inactive, TRPC6 act inactive and TRPC4 inh inactive.
For CCc1nnc(SCC(=O)Nc2ccc(N3CCOCC3)cc2)n1C the results were TRPC4 PAM inactive, TRPC6 inhibitor inactive, TRPC4 agonist inactive, TRPC6 act inactive and TRPC4 inh inactive.
Screening COC(=O)c1c(NC(=O)C(C)(C)C)sc2c1CCN(Cc1ccccc1)C2 returned TRPC4 PAM inactive, TRPC6 inhibitor inactive, TRPC4 agonist inactive, TRPC6 act inactive and TRPC4 inh inactive.
`COc1ccc(C2CC(=O)N(C)c3ccccc3S2)cc1` (configuration not stated) gave TRPC4 PAM inactive, TRPC6 inhibitor inactive, TRPC4 agonist inactive, TRPC6 act inactive and TRPC4 inh inactive.
Screening CCOC(=O)c1c(NC(=O)C2CCCO2)sc2c1CCC2 (configuration not stated) returned TRPC4 PAM 15*, TRPC6 inhibitor inactive, TRPC4 agonist inactive, TRPC6 act inactive and TRPC4 inh inactive.
`CN1CCN(c2nc3c(c(=O)n(C)c(=O)n3C)n2Cc2ccccc2)CC1` gave TRPC4 PAM inactive, TRPC6 inhibitor inactive, TRPC4 agonist inactive, TRPC6 act inactive and TRPC4 inh inactive.
CCOc1ccc(C(C(=O)NCC2CCCO2)N(Cc2cccnc2)C(=O)c2snc(C(N)=O)c2N)cc1 (configuration not stated) was read as TRPC4 PAM inactive, TRPC6 inhibitor inactive, TRPC4 agonist inactive, TRPC6 act inactive and TRPC4 inh -6*.
`CN1CCN(c2ccc(S(=O)(=O)N3CCCCC3)cc2NC(=O)COc2cccc(Cl)c2)CC1` gave TRPC4 PAM 13*, TRPC6 inhibitor inactive, TRPC4 agonist inactive, TRPC6 act inactive and TRPC4 inh inactive.
For CNC[C@H](O)c1cccc(O)c1 the results were TRPC4 PAM inactive, TRPC6 inhibitor inactive, TRPC4 agonist 52*, TRPC6 act inactive and TRPC4 inh inactive.
For CN(C)CC(CCC(CN(C)C)C(O)(c1ccccc1)c1ccccc1)C(O)(c1ccccc1)c1ccccc1 (configuration not stated) the results were TRPC4 PAM inactive, TRPC6 inhibitor inactive, TRPC4 agonist inactive, TRPC6 act inactive and TRPC4 inh -8*.
COc1ccc(CCNC(=O)c2cccnc2)cc1 was read as TRPC4 PAM inactive, TRPC6 inhibitor inactive, TRPC4 agonist inactive, TRPC6 act inactive and TRPC4 inh inactive.
`CCOC(=O)C1(C)NC(c2ccco2)C2C(=O)N(C)C(=O)C21` (configuration not stated) gave TRPC4 PAM inactive, TRPC6 inhibitor inactive, TRPC4 agonist inactive, TRPC6 act inactive and TRPC4 inh inactive.
Screening O=[N+]([O-])c1cccc(/C=N/Nc2nc(NCc3ccccc3)nc(N3CCOCC3)n2)c1O returned TRPC4 PAM inactive, TRPC6 inhibitor inactive, TRPC4 agonist 53*, TRPC6 act inactive and TRPC4 inh inactive.
For CCOc1ccc(/C=C/C2=Cc3c(sc(NC(=O)CSc4n[nH]c(N)n4)c3C#N)C(C)(C)C2)cc1 the results were TRPC4 PAM 17*, TRPC6 inhibitor inactive, TRPC4 agonist inactive, TRPC6 act inactive and TRPC4 inh inactive.
Screening COc1ccc(C2=CC(=O)CCC2)cc1 returned TRPC4 PAM inactive, TRPC6 inhibitor inactive, TRPC4 agonist inactive, TRPC6 act inactive and TRPC4 inh inactive.
For COC(=O)CSc1nc2ccccn2c(=O)c1C=O the results were TRPC4 PAM inactive, TRPC6 inhibitor inactive, TRPC4 agonist inactive, TRPC6 act inactive and TRPC4 inh -6*.
Screening CN(C)S(=O)(=O)N1CCCN(S(=O)(=O)N(C)C)CC1 returned TRPC4 PAM inactive, TRPC6 inhibitor inactive, TRPC4 agonist inactive, TRPC6 act inactive and TRPC4 inh inactive.
Screening c1ccc(-c2ccc(-c3ccccn3)nn2)nc1 returned TRPC4 PAM inactive, TRPC6 inhibitor -11*, TRPC4 agonist inactive, TRPC6 act inactive and TRPC4 inh inactive.
NC(=NC1CCCCC1)c1ccc(Cl)cc1 was read as TRPC4 PAM inactive, TRPC6 inhibitor inactive, TRPC4 agonist inactive, TRPC6 act inactive and TRPC4 inh -5*.
Screening CC(C)(Oc1ccc(Cl)cc1)C(=O)NCC(c1cccs1)N1CCOCC1 (configuration not stated) returned TRPC4 PAM inactive, TRPC6 inhibitor inactive, TRPC4 agonist inactive, TRPC6 act inactive and TRPC4 inh inactive.
Screening CCCCn1c(=N)n(CC(O)COc2ccccc2)c2ccccc21 (configuration not stated) returned TRPC4 PAM inactive, TRPC6 inhibitor inactive, TRPC4 agonist inactive, TRPC6 act inactive and TRPC4 inh inactive.
For CN(C)c1ccc(/C=C2\CCCc3c2nc2ccccc2c3C(=O)O)cc1 the results were TRPC4 PAM inactive, TRPC6 inhibitor inactive, TRPC4 agonist inactive, TRPC6 act inactive and TRPC4 inh inactive.
CC1CC(C)CN(CCCCOc2ccc([N+](=O)[O-])cc2)C1 (configuration not stated) was read as TRPC4 PAM inactive, TRPC6 inhibitor inactive, TRPC4 agonist inactive, TRPC6 act inactive and TRPC4 inh inactive.
Screening Oc1ccc(CCNc2ncnc3ccc(Cl)cc23)cc1 returned TRPC4 PAM inactive, TRPC6 inhibitor inactive, TRPC4 agonist inactive, TRPC6 act inactive and TRPC4 inh inactive.
COc1ccc2c(c1)sc(N)[n+]2Cc1cc(C)cc2cccnc12 was read as TRPC4 PAM inactive, TRPC6 inhibitor inactive, TRPC4 agonist inactive, TRPC6 act inactive and TRPC4 inh -5*.
Screening Cc1ccc(SCC(=O)N(C)CC(=O)Nc2cccc(F)c2)c(C)c1 returned TRPC4 PAM inactive, TRPC6 inhibitor inactive, TRPC4 agonist inactive, TRPC6 act inactive and TRPC4 inh inactive.
`CC1=NN(c2ccccc2)C(=O)/C1=C\C=C1\N(C)c2ccccc2C1(C)C` gave TRPC4 PAM inactive, TRPC6 inhibitor inactive, TRPC4 agonist 58*, TRPC6 act inactive and TRPC4 inh inactive.

Screening data as filed in PubChem.
